Laboratory results: paper PMC4838375 (Nucleic Acids Research, 2016)

What was measured:
[1] = test system: PHDVC5HCHNSD1; assay: NMR titration; type: binding, murine; settings: for average CSP value <CSP>: 15N HSQC of PHDVC5HCHNSD1 (0.2 mM), up to 12 molar excess of peptide, 295 K, pH 6.3; for interaction strength: fast exchange regime; for interaction strength / affinity: up to 12 molar excess; for affinity: no saturation
Outline: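 15N-labelled PHDvC5HCH domain was expressed in E. coli BL21(DE3) in 15NH4Cl minimal medium with 1 mM IPTG at 28°C overnight. Protein at 0.2–0.3 mM, quantified by UV (ε 12490 M⁻¹cm⁻¹), was in 20 mM sodium phosphate pH 6.3, 0.15 M NaCl, 2 mM DTT, 50 μM ZnCl₂. Peptide (>98% pure, 15 mM stock, dry-weight quantified) was added stepwise; 2D 15N-HSQC was acquired per point. CSP = [(ΔδHN² + ΔδN²/25)/2]^½.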

[2] = test system: PHDVC5HCHNSD1; settings: biotinylated peptides, 21 aminoacids long; cited from earlier work

Row | Compound | amide chemical shifts induced ([1]; NMR titration, up to 300 mM of Lysine) | binding in vitro [2] | average CSP value <CSP> [1] | interaction strength ([1]; NMR titration) | affinity ([1]; NMR titration)
1 | NCCCC[C@H](N)C(=O)O [Lysine] | induced amide chemical shifts in the same region | – | – | – | –
2 | H3K4me3_1–21: Synthetic histone H3 peptide, K4me3 | – | binds | ~0.02 ppm | extremely weak interactions | affinities in the high mM range
3 | H3K9me3_1–21: Synthetic histone H3 peptide, K9me3 | – | binds | ~0.02 ppm | extremely weak interactions | affinities in the high mM range
4 | H3_1–21: Synthetic histone H3 peptide | – | – | ~0.02 ppm | extremely weak interactions | affinities in the high mM range
